Laboratory results published in ChEMBL document CHEMBL3758150, “Discovery and SAR of N-(1-((substituted piperidin-4-yl)methyl)-3-methoxypiperidin-4-yl)-2-methoxybenzamide derivatives: 5-Hydroxytryptamine receptor 4 agonist as a potent prokinetic agent” (Eur J Med Chem, 2016).

Key:
[1] = Solubility of the compound in distilled water; assay type: physicochemical
[2] = target: T1, 5-hydroxytryptamine receptor 4 (Homo sapiens, UniProt Q13639); assay: Displacement of [3H]-GR113808 from human 5-HT4 receptor expressed in African green monkey COS7 cell membranes after 30 mins by liquid scintillation counting analysis; parameters: species or system COS-7
T1 sequence (Q13639 whole entry): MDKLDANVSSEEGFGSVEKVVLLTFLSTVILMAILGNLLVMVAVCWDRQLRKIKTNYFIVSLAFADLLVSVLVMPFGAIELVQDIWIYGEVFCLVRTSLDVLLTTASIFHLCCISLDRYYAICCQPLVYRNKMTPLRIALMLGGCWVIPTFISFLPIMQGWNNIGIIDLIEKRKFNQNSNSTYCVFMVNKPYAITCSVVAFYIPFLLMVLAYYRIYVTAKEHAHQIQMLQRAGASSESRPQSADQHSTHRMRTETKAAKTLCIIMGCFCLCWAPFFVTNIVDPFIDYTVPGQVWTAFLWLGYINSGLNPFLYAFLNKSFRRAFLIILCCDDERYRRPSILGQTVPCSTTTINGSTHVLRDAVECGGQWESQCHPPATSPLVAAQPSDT
Outline: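 Membranes from Cos-7 cells expressing human 5-HT4: cells washed in PBS, pelleted, then resuspended in ice-cold 50 mM HEPES pH 7.4 and spun at 40,000 g for 30 min at 4 °C. Nonspecific binding was set with 10 μM 5-HT. IC50 came from linear regression of the displacement curve.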

Rattus norvegicus [3] = assay: Induction of gastric emptying rate in Sprague-Dawley rat at 5 mg/kg, iv administered prior to feeding measured after 30 mins; assay type: functional, Stomach
[4] = target: Voltage-gated inwardly rectifying potassium channel KCNH2 (Homo sapiens, UniProt Q12809); assay: Inhibition of human ERG channel by fluorescence polarization assay
Sequence of Voltage-gated inwardly rectifying potassium channel KCNH2 (Q12809 whole entry): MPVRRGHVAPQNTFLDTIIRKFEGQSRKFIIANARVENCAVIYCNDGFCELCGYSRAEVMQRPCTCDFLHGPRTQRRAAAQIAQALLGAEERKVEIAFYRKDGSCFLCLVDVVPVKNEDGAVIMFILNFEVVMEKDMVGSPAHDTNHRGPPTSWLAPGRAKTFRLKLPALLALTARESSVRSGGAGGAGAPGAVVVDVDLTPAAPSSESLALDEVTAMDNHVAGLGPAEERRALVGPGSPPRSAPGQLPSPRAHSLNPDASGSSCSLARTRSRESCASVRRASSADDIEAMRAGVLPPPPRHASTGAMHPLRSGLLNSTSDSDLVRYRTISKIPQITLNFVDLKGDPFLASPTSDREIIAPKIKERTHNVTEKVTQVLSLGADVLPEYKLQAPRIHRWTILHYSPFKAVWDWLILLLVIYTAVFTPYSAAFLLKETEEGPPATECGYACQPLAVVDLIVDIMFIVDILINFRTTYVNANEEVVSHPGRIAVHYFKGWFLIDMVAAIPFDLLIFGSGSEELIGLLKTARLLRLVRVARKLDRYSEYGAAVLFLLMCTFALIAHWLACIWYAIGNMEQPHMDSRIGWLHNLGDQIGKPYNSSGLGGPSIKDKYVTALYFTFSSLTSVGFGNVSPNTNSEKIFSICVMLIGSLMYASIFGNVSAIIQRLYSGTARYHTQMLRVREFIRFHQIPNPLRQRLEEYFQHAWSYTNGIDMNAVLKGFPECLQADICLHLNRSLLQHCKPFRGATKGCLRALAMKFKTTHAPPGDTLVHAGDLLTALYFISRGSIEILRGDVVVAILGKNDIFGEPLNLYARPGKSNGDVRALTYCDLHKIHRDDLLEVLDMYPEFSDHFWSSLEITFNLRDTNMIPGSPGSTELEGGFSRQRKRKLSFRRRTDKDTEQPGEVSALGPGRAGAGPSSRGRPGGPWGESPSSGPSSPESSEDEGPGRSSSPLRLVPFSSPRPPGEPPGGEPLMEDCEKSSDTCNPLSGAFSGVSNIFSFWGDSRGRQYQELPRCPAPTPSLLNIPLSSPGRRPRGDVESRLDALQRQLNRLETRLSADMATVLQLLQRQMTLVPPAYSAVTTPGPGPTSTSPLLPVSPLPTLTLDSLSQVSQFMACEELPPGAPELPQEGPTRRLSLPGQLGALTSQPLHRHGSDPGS

[5] = target: Cholecystokinin receptor type A (Homo sapiens) (UniProt P32238); conditions: 1 to 2 uM
[6] = target: Substance-P receptor (Homo sapiens) (UniProt P25103); conditions: 1 to 2 uM
Sequence of Substance-P receptor (Homo sapiens) (P25103 whole entry): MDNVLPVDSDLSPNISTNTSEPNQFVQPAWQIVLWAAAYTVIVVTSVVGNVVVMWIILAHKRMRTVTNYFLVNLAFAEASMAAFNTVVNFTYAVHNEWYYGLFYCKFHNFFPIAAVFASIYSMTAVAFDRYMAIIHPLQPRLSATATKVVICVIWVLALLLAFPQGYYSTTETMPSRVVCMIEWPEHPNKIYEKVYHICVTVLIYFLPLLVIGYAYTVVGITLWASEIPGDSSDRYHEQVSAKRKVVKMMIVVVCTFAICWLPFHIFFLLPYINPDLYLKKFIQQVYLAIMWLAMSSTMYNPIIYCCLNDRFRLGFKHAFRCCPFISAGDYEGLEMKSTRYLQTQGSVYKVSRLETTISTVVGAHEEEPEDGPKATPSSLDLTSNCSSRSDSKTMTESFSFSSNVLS

[7] = target: D(2) dopamine receptor (Homo sapiens) (UniProt P14416); conditions: 1 to 2 uM
Sequence of D(2) dopamine receptor (Homo sapiens) (P14416 whole entry): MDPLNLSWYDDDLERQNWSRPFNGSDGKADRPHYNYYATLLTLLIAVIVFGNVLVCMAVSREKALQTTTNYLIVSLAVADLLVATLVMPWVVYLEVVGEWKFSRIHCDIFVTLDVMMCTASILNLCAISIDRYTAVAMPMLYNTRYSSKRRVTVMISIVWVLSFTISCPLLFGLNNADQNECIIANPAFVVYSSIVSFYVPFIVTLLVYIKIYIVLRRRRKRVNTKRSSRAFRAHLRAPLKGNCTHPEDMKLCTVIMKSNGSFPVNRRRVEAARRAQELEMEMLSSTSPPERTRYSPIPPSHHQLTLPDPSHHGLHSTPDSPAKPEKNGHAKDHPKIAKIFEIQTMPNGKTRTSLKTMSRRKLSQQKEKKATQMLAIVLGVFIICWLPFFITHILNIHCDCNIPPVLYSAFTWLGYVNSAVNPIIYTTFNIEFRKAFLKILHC

[8] = target: 5-hydroxytryptamine receptor 1A (Homo sapiens) (UniProt P08908); conditions: 1 to 2 uM
[9] = target: 5-hydroxytryptamine receptor 3A (Homo sapiens) (UniProt P46098); conditions: 1 to 2 uM
Sequence of 5-hydroxytryptamine receptor 3A (Homo sapiens) (P46098 whole entry): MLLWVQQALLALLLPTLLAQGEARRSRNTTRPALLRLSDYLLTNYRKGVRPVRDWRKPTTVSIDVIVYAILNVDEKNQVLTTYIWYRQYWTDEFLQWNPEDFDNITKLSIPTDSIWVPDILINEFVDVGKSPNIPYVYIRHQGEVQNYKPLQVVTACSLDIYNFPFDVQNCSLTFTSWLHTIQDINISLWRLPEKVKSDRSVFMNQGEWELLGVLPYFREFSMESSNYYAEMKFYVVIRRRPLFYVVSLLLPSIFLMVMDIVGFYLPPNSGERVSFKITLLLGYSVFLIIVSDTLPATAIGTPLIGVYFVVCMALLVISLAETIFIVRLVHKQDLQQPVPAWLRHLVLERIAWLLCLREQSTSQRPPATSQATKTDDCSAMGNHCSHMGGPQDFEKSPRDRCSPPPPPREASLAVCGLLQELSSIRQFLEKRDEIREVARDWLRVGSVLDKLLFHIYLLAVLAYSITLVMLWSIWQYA

[10] = target: T1, 5-hydroxytryptamine receptor 4; conditions: 1 to 2 uM
[11] = target: 5-hydroxytryptamine receptor 1B (Homo sapiens) (UniProt P28222); conditions: 1 to 2 uM
[12] = target: 5-hydroxytryptamine receptor 2B (Homo sapiens) (UniProt P41595); conditions: 1 to 2 uM
Sequence of 5-hydroxytryptamine receptor 2B (Homo sapiens) (P41595 whole entry): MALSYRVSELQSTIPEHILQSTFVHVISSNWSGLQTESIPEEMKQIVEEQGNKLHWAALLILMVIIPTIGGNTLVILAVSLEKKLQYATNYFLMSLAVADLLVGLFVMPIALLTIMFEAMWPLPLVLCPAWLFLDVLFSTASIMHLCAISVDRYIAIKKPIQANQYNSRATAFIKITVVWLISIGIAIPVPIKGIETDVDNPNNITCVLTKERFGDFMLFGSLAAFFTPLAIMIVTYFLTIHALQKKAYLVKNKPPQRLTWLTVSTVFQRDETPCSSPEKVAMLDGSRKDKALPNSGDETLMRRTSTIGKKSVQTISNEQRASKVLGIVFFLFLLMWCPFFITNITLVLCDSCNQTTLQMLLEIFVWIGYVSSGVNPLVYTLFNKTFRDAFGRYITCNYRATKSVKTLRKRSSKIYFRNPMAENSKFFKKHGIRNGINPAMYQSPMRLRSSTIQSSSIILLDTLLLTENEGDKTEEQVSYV

[13] = target: Muscarinic acetylcholine receptor M3 (Homo sapiens) (UniProt P20309); conditions: 1 to 2 uM
[14] = target: Muscarinic acetylcholine receptor M2 (Homo sapiens) (UniProt P08172); conditions: 1 to 2 uM
[15] = target: Adrenergic receptor alpha-1 (Homo sapiens) (UniProt P35348+P25100+P35368); conditions: 1 to 2 uM
[16] = target: Beta-1 adrenergic receptor (Homo sapiens) (UniProt P08588); conditions: 1 to 2 uM
[17] = target: Kappa-type opioid receptor (Homo sapiens) (UniProt P41145); conditions: 1 to 2 uM
Sequence of Kappa-type opioid receptor (Homo sapiens) (P41145 whole entry): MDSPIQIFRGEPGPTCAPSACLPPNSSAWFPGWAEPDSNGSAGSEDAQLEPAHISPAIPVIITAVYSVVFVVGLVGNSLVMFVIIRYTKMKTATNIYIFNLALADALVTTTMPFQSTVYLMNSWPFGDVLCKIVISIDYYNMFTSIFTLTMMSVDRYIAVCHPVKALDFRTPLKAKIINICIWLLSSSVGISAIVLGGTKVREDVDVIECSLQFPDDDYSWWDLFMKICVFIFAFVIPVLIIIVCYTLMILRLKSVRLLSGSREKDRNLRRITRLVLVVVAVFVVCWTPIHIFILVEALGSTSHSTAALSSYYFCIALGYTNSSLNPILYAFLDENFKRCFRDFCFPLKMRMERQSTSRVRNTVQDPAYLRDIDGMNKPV

[18] = target: Somatostatin receptor type 2 (Homo sapiens) (UniProt P30874); conditions: 1 to 2 uM
Sequence of Somatostatin receptor type 2 (Homo sapiens) (P30874 whole entry): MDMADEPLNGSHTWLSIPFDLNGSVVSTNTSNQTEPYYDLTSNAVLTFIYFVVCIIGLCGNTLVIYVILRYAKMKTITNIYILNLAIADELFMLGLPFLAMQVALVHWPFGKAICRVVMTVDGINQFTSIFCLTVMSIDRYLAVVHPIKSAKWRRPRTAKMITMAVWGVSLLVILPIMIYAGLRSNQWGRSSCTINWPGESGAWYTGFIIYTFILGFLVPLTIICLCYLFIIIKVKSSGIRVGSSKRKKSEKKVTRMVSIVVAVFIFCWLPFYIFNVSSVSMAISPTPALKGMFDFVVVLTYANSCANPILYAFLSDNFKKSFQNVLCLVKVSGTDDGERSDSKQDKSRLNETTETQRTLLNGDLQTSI

[19] = target: D(2) dopamine receptor (Homo sapiens) (UniProt P14416); conditions: 1 to 2 uM; remark: listed apart in the source
[20] = target: 5-hydroxytryptamine receptor 2A (Homo sapiens) (UniProt P28223); conditions: 1 to 2 uM
[21] = target: Mu-type opioid receptor (Homo sapiens) (UniProt P35372); conditions: 1 to 2 uM
[22] = target: Adrenergic receptor alpha-2 (Homo sapiens) (UniProt P08913+P18825+P18089); conditions: 1 to 2 uM
[23] = target: Motilin receptor (Homo sapiens) (UniProt O43193); conditions: 1 to 2 uM
Sequence of Motilin receptor (Homo sapiens) (O43193 whole entry): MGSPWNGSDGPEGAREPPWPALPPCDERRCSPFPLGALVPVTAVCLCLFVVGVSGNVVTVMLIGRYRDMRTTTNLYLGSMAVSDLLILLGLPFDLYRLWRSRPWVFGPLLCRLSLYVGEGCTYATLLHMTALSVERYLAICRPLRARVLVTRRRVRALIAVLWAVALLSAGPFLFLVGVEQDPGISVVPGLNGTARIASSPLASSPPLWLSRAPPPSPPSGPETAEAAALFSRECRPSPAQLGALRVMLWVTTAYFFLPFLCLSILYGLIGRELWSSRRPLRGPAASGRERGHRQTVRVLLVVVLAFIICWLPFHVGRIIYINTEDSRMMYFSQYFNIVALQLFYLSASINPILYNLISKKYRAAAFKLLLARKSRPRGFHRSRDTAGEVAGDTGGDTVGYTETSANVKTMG

[24] = target: D(3) dopamine receptor (Homo sapiens) (UniProt P35462); conditions: 1 to 2 uM
[25] = target: Substance-K receptor (Homo sapiens) (UniProt P21452); conditions: 1 to 2 uM
[26] = target: 5-hydroxytryptamine receptor 4 (Rattus norvegicus, UniProt Q62758); assay: Agonist activity at 5-HT4 receptor in rat esophageal thoracic muscularis mucosae assessed as carbachol-induced contraction
Sequence of 5-hydroxytryptamine receptor 4 (Rattus norvegicus, UniProt Q62758) (Q62758 whole entry): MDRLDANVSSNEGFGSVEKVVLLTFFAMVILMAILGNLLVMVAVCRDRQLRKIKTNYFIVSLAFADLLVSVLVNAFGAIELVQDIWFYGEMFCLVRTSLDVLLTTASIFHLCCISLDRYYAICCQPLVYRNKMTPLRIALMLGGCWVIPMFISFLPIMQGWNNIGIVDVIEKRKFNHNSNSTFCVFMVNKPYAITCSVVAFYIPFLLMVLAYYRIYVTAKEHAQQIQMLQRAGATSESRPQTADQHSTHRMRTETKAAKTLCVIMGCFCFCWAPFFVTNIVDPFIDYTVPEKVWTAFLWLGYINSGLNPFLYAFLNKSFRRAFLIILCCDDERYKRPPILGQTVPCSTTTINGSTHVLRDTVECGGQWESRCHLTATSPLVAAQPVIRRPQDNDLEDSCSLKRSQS
Outline: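 The distal 1.2 cm of rat esophagus was equilibrated 60 min in Krebs–Henseleit, washed every 15 min, with isometric force recording. Tissue was precontracted with 3 μM carbachol, then given a cumulative relaxation curve to 5-HT. After a wash and 60 min recovery it was recontracted and a test-compound curve run. Potency is relative to 5-HT in the same preparation.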

Rattus norvegicus [27] = assay: AUCinfinity in rat at 5 mg/kg, po; assay type: ADME, organism-based; parameters: dose 5 mg/kg, time infinity, route oral; conditions: in vivo
[28] = Half life in rat at 5 mg/kg, po; assay type: ADME, organism-based; conditions: in vivo
[29] = Tmax in rat at 5 mg/kg, po; assay type: ADME, organism-based; conditions: in vivo
[30] = Cmax in rat at 5 mg/kg, po; assay type: ADME, organism-based; parameters: dose 5 mg/kg, route oral; conditions: in vivo
Rattus norvegicus [31] = assay: Induction of gastric emptying rate in Sprague-Dawley rat at 5 mg/kg, iv administered prior to feeding along with cisplatin injection measured after 40 mins; assay type: functional, Stomach
Outline: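 Male Sprague-Dawley rats (220–250 g) were fasted 18 h with water available. A 2 mL semisolid meal was given 30 min after drug, together with cisplatin 5 mg/kg i.v. Gastric emptying was determined 40 min later from stomach weights versus 0-time controls: [1 − test/control] × 100.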

COc1cc(N)c(Cl)cc1C(=O)N[C@H]1CCN(CC2CCN(C(=O)C(C)C)CC2)C[C@H]1OC.CS(=O)(=O)O
solubility [1]: > 10 mg/mL

COc1cc(N)c(Cl)cc1C(=O)N[C@@H]1CCN(CC2CCN(C(=O)C(C)C)CC2)C[C@@H]1OC
IC50 [2]: 68 nM | Activity (Rattus norvegicus [3]): 61.7%

COc1cc(N)c(Cl)cc1C(=O)N[C@H]1CCN(CC2CCN(C(=O)C(C)C)CC2)C[C@H]1OC.O=C(O)C(O)C(O)C(=O)O
solubility [1]: > 30 mg/mL

CCOC(=O)N1CCC(CN2CC[C@H](NC(=O)c3cc(Cl)c(N)cc3OC)[C@H](OC)C2)CC1
IC50 [2]: 377 nM | Activity (Rattus norvegicus [3]): 55.9%

COc1cc(N)c(Cl)cc1C(=O)N[C@H]1CCN(CCCn2ncnn2)C[C@H]1OC
IC50 [2]: 1120 nM | IC50 [4]: > 10000 nM

Br.COc1cc(N)c(Cl)cc1C(=O)N[C@H]1CCN(CC2CCN(C(=O)C(C)C)CC2)C[C@H]1OC
solubility [1]: < 5 mg/mL

COc1cc(N)c(Cl)cc1C(=O)N[C@H]1CCN(CC2CCN(C(=O)C(C)C)CC2)C[C@H]1OC.O=C(O)/C=C\C(=O)O
solubility [1]: > 10 mg/mL

COc1cc(N)c(Cl)cc1C(=O)N[C@H]1CCN(CC2CCN(C(=O)C(C)C)CC2)C[C@H]1OC.O=C(O)CC(O)(CC(=O)O)C(=O)O
solubility [1]: > 30 mg/mL

COc1cc(N)c(Cl)cc1C(=O)N[C@H]1CCN(CC2CCN(C(=O)C(C)C)CC2)C[C@H]1OC.Cl
solubility [1]: > 15 mg/mL

COc1cc(N)c(Cl)cc1C(=O)N[C@H]1CCN(CC2CCN(C(=O)C(C)C)CC2)C[C@H]1OC
IC50 [2]: > 10000 nM | Activity (Rattus norvegicus [3]): 56.5%

COc1cc(N)c(Cl)cc1C(=O)N[C@H]1CCN(CC2CCN(C(=O)C(C)C)CC2)C[C@H]1OC (racemic)
inhibition [5]: 50% | inhibition [6]: 50% | inhibition [7]: 50% | inhibition [8]: 50% | inhibition [9]: 50% | inhibition [10]: 50% | inhibition [11]: 50% | inhibition [12]: 50% | inhibition [13]: 50% | inhibition [14]: 50% | inhibition [15]: 50% | inhibition [16]: 50% | inhibition [17]: 50% | inhibition [18]: 50% | inhibition [19]: 50% | inhibition [20]: 50% | inhibition [21]: 50% | inhibition [22]: 50% | inhibition [23]: 50% | inhibition [24]: 50% | inhibition [25]: 50%

COc1cc(N)c(Cl)cc1C(=O)N[C@H]1CCN(CCCn2ccnc2)C[C@H]1OC (relative stereo)
IC50 [2]: 1160 nM | EC50 [26]: 251 nM

CCC(=S)N1CCC(CN2CC[C@H](NC(=O)c3cc(Cl)c(N)cc3OC)[C@H](OC)C2)CC1 (relative stereo)
IC50 [2]: 593 nM | Activity (Rattus norvegicus [3]): 61%

COc1cc(N)c(Cl)cc1C(=O)N[C@H]1CCN(CCC(=O)N2CCOCC2)C[C@H]1OC (relative stereo)
IC50 [2]: 954 nM

COc1cc(N)c(Cl)cc1C(=O)N[C@H]1CCN(CC2CCN(C(=O)CC(C)C)CC2)C[C@H]1OC (relative stereo)
Activity (Rattus norvegicus [3]): 54.3%

COc1cc(N)c(Cl)cc1C(=O)N[C@H]1CCN(CCC(=O)N2CCCC2)C[C@H]1OC (relative stereo)
IC50 [2]: 920 nM

CCCOC(=O)N1CCC(CN2CC[C@H](NC(=O)c3cc(Cl)c(N)cc3OC)[C@H](OC)C2)CC1 (relative stereo)
IC50 [2]: 134 nM | Activity (Rattus norvegicus [3]): 57.7%

COc1cc(N)c(Cl)cc1C(=O)N[C@H]1CCN(CC2CCN(C(=S)C(C)C)CC2)C[C@H]1OC (relative stereo)
IC50 [2]: 155 nM | Activity (Rattus norvegicus [3]): 67.3%

COc1cc(N)c(Cl)cc1C(=O)N[C@H]1CCN(CCn2cccc2)C[C@H]1OC (relative stereo)
IC50 [2]: 5760 nM

COc1cc(N)c(Cl)cc1C(=O)N[C@H]1CCN(CCCn2cccc2)C[C@H]1OC (relative stereo)
IC50 [2]: 648 nM | EC50 [26]: 676 nM

COc1cc(N)c(Cl)cc1C(=O)N[C@H]1CCN(CCC(=O)N2CCCCC2)C[C@H]1OC (relative stereo)
IC50 [2]: 560 nM | EC50 [26]: 1050 nM

COc1cc(N)c(Cl)cc1C(=O)N[C@H]1CCN(CC2CCN(C(=O)NC(C)C)CC2)C[C@H]1OC (relative stereo)
IC50 [2]: 73 nM | Activity (Rattus norvegicus [3]): 59.9%

CCC(=O)N1CCC(CN2CC[C@H](NC(=O)c3cc(Cl)c(N)cc3OC)[C@H](OC)C2)CC1 (relative stereo)
IC50 [2]: 329 nM | Activity (Rattus norvegicus [3]): 57.8% | EC50 [26]: 380 nM

CCC(=O)N1CCCC(CN2CC[C@H](NC(=O)c3cc(Cl)c(N)cc3OC)[C@H](OC)C2)C1 (relative stereo)
IC50 [2]: 493 nM | EC50 [26]: 1550 nM

COc1cc(N)c(Cl)cc1C(=O)N[C@H]1CCN(CC2CCN(C(C)=O)CC2)C[C@H]1OC (relative stereo)
IC50 [2]: 592 nM | Activity (Rattus norvegicus [3]): 39.5%

CCCC(=O)N1CCC(CN2CC[C@H](NC(=O)c3cc(Cl)c(N)cc3OC)[C@H](OC)C2)CC1 (relative stereo)
IC50 [2]: 178 nM | Activity (Rattus norvegicus [3]): 48.6%

COc1cc(N)c(Cl)cc1C(=O)N[C@H]1CCN(CCCn2cncn2)C[C@H]1OC (relative stereo)
IC50 [2]: 1270 nM | IC50 [4]: 7710 nM | EC50 [26]: 708 nM

COc1cc(N)c(Cl)cc1C(=O)N[C@H]1CCN(CC2CCN(C(=O)N(C)C)CC2)C[C@H]1OC (relative stereo)
IC50 [2]: 52 nM | Activity (Rattus norvegicus [3]): 46%

CCC(=O)N1CCC(CCN2CC[C@H](NC(=O)c3cc(Cl)c(N)cc3OC)[C@H](OC)C2)CC1 (relative stereo)
IC50 [2]: 805 nM

COc1cc(N)c(Cl)cc1C(=O)N[C@H]1CCN(CCC(=O)N2CCC(Cc3ccccc3)CC2)C[C@H]1OC (relative stereo)
IC50 [2]: 66 nM | EC50 [26]: 6030 nM

COc1cc(N)c(Cl)cc1C(=O)N[C@H]1CCN(CC2CCN(C(=O)C(C)(C)C)CC2)C[C@H]1OC (relative stereo)
AUC (Rattus norvegicus [27]): 263 ng·h/mL | IC50 [2]: 118 nM | Activity (Rattus norvegicus [3]): 56.4% | half-life [28]: 46.2 min | Tmax [29]: 15 min | Cmax [30]: 345 ng/mL | Activity (Rattus norvegicus [31]): 56.6% | EC50 [26]: 100 nM

COC(=O)N1CCC(CN2CC[C@H](NC(=O)c3cc(Cl)c(N)cc3OC)[C@H](OC)C2)CC1 (relative stereo)
IC50 [2]: 190 nM | Activity (Rattus norvegicus [3]): 56.2%

COc1cc(N)c(Cl)cc1C(=O)N[C@H]1CCN(CCCOc2ccc(F)cc2)C[C@H]1OC (relative stereo) [REL-CISAPRIDE]
AUC (Rattus norvegicus [27]): 142 ng·h/mL | Activity (Rattus norvegicus [3]): 57.1% | half-life [28]: 88.8 min | Tmax [29]: 15 min | Cmax [30]: 104 ng/mL | Activity (Rattus norvegicus [31]): 57.2%
